Experimental findings from ChEMBL document CHEMBL4422685, “Design, synthesis and evaluation of a series of 5-methoxy-2,3-naphthalimide derivatives as AcrB inhibitors for the reversal of bacterial resistance” (Bioorg Med Chem Lett, 2019) are described below.

The structures appear in SMILES notation.

For data set [1], the target named is T1, Multidrug efflux pump subunit AcrB (Escherichia coli (strain K12)) (UniProt P31224).
T1 sequence (whole entry): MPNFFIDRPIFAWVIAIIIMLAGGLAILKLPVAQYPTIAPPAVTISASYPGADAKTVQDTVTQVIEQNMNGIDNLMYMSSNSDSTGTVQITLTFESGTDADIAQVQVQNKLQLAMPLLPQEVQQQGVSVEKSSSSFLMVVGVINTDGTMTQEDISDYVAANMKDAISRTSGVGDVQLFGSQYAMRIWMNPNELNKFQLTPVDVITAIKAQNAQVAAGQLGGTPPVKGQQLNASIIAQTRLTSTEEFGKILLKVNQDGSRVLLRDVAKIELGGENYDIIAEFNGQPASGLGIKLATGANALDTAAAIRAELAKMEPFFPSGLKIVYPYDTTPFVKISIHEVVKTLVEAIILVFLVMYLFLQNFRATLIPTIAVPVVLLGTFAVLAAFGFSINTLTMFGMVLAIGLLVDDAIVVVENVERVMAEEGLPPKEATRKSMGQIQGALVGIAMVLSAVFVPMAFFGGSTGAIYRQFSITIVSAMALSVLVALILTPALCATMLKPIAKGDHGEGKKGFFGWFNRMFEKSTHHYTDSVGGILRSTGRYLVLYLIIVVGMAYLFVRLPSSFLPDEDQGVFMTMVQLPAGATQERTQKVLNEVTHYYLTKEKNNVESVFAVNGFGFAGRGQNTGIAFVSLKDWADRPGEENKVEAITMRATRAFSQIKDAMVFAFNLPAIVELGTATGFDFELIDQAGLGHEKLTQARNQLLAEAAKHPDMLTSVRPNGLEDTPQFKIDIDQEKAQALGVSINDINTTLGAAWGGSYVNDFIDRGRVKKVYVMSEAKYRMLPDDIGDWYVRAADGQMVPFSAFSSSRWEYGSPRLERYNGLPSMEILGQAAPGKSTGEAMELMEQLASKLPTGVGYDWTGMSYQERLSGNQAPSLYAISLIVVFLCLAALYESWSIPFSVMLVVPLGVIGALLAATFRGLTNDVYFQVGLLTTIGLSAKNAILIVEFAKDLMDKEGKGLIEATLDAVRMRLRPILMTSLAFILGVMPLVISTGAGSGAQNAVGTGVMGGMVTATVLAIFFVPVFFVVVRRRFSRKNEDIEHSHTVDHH
Nature of the data set: Inhibition of AcrB in wild-type drug-resistant Escherichia coli […] assessed as potentiation of chloramphenicol-induced antimicrobial activity by measuring chloramphenicol MIC at 32 ug/ml by checkerboard titration method (Rvb =16 ug/ml).

Data set [2] relates to Escherichia coli. Nature of the data set: Disruption of Escherichia coli inner membrane integrity at 128 ug/ml after 10 mins by DiOC2(3) probe based fluorescence assay. The data set is classed as ADME, organism-based. Conditions: in vivo. A digest of the protocol:
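Bacterial suspensions pre-exposed to compound for 10 min, then DiOC2(3) added and fluorescence followed to plateau. Cells re-energized with 0.5% glucose; membrane potential (inside negative) read as fluorescence rise to plateau, then collapsed with the proton ionophore CCCP. Untreated cells run alongside.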

Data set [3] addresses T1, Multidrug efflux pump subunit AcrB (Escherichia coli (strain K12)). The data set is described as follows: Inhibition of AcrB in wild-type drug-resistant Escherichia coli […] assessed as potentiation of erythromycin-induced antimicrobial activity by measuring erythromycin MIC at 128 ug/ml by checkerboard titration method (reference value: 64 ug/ml).
The target is the same in data set [4]. Nature of the data set: Inhibition of AcrB in wild-type drug-resistant Escherichia coli […] assessed as potentiation of levofloxacin-induced antimicrobial activity by measuring levofloxacin MIC at 8 ug/ml by checkerboard titration method (reference value: 0.063 ug/ml).
The target is the same in data set [5]. Nature of the data set: Inhibition of AcrB in wild-type drug-resistant Escherichia coli […] assessed as potentiation of chloramphenicol-induced antimicrobial activity by measuring chloramphenicol MIC at 8 ug/ml by checkerboard titration method (Rvb =16 ug/ml).
The target is the same in data set [6]. Nature of the data set: Inhibition of AcrB in wild-type drug-resistant Escherichia coli […] assessed as potentiation of levofloxacin-induced antimicrobial activity by measuring levofloxacin MIC at 16 ug/ml by checkerboard titration method (reference value: 0.063 ug/ml).
The target is the same in data set [7]. The data set is described as follows: Inhibition of AcrB in wild-type drug-resistant Escherichia coli […] assessed as potentiation of levofloxacin-induced antimicrobial activity by measuring levofloxacin MIC at 32 ug/ml by checkerboard titration method (reference value: 0.063 ug/ml).
Data set [8] has the same target. Nature of the data set: Inhibition of AcrB in wild-type drug-resistant Escherichia coli […] assessed as potentiation of levofloxacin-induced antimicrobial activity by measuring levofloxacin MIC at 64 ug/ml by checkerboard titration method (reference value: 0.063 ug/ml).
Data set [9] has the same target. The data set is described as follows: Inhibition of AcrB in wild-type drug-resistant Escherichia coli […] assessed as potentiation of levofloxacin-induced antimicrobial activity by measuring levofloxacin MIC at 128 ug/ml by checkerboard titration method (reference value: 0.063 ug/ml).
Data set [10] shares this target. Nature of the data set: Inhibition of AcrB in wild-type drug-resistant Escherichia coli BW2113 assessed as potentiation of chloramphenicol-induced antimicrobial activity by measuring chloramphenicol MIC at 16 ug/ml by checkerboard titration method (Rvb =16 ug/ml).
Data set [11] has the same target. Nature of the data set: Inhibition of AcrB in wild-type drug-resistant Escherichia coli […] assessed as potentiation of tetraphenyl phosphonium chloride-induced antimicrobial activity by measuring tetraphenyl phosphonium chloride MIC at 128 ug/ml by checkerboard titration method (reference value: 1024 ug/ml).
In data set [12] the test system is Escherichia coli. Nature of the data set: Induction of Escherichia coli outer membrane permeabilization assessed as increase in nitrocefin hydrolysis at 128 ug/ml by spectroscopic method. It counts as organism-based.
For data set [13], the target named is T1, Multidrug efflux pump subunit AcrB (Escherichia coli (strain K12)). The data set is described as follows: Inhibition of AcrB in wild-type drug-resistant Escherichia coli […] assessed as potentiation of chloramphenicol-induced antimicrobial activity by measuring chloramphenicol MIC at 128 ug/ml by checkerboard titration method (Rvb =16 ug/ml).
Data set [14] shares this target. Nature of the data set: Inhibition of AcrB in wild-type drug-resistant Escherichia coli […] assessed as potentiation of tetraphenyl phosphonium chloride-induced antimicrobial activity by measuring tetraphenyl phosphonium chloride MIC at 16 ug/ml by checkerboard titration method (reference value: 1024 ug/ml).
For data set [15] the target is unchanged. The data set is described as follows: Inhibition of AcrB in wild-type drug-resistant Escherichia coli […] assessed as potentiation of tetraphenyl phosphonium chloride-induced antimicrobial activity by measuring tetraphenyl phosphonium chloride MIC at 32 ug/ml by checkerboard titration method (reference value: 1024 ug/ml).
For data set [16] the target is unchanged. Nature of the data set: Inhibition of AcrB in wild-type drug-resistant Escherichia coli […] assessed as potentiation of tetraphenyl phosphonium chloride-induced antimicrobial activity by measuring tetraphenyl phosphonium chloride MIC at 8 ug/ml by checkerboard titration method (reference value: 1024 ug/ml).
The target is the same in data set [17]. Nature of the data set: Inhibition of AcrB in wild-type drug-resistant Escherichia coli […] assessed as potentiation of erythromycin-induced antimicrobial activity by measuring erythromycin MIC at 64 ug/ml by checkerboard titration method (reference value: 64 ug/ml).

On to `CCCCCCN1C(=O)c2cc3cccc(OC)c3cc2C1=O`, for which the MIC in data set [1] was found to be 16 µg/mL; in data set [3] it was 8 µg/mL; in data set [4], 0.063 µg/mL; in data set [5], 16 µg/mL; in [6], 0.063 µg/mL; in [7] it was 0.063 µg/mL. Moreover, the MIC stood at 0.063 µg/mL in [8]; 0.0313 µg/mL in [9]; 16 µg/mL in data set [10]; 128 µg/mL in [11]; 8 µg/mL in data set [13]; 1020 µg/mL in data set [14]. Moreover, the values for the MIC in [15], in data set [16] and in data set [17] were 512 µg/mL, 1020 µg/mL and 16 µg/mL, respectively. Moreover, the Activity entry in data set [2] and in data set [12] was “Non-Toxic” throughout.

For the compound `COc1cccc2cc3c(cc12)C(=O)N(Cc1ccccc1)C3=O`, the MIC came to 16 µg/mL in data set [1]; 16 µg/mL in data set [3]; 0.063 µg/mL in data set [4]; 16 µg/mL in data set [5]; 0.063 µg/mL in data set [6]; 0.063 µg/mL in data set [7]. Also, the MIC in data set [8] was determined as 0.063 µg/mL; in data set [9], 0.063 µg/mL; in data set [10], 16 µg/mL; in data set [11], 512 µg/mL; in data set [13], 8 µg/mL; in data set [14] it was 1020 µg/mL. For the same compound, the MIC is 1020 µg/mL in data set [15], 1020 µg/mL in data set [16] and 32 µg/mL in data set [17]. Moreover, the Activity result in [2] and in [12] was “Non-Toxic” in each case.

On to `CCCCCN1C(=O)c2cc3cccc(OC)c3cc2C1=O`, for which the MIC worked out at 8 µg/mL in data set [1]; 8 µg/mL in data set [3]; 0.063 µg/mL in data set [4]; 16 µg/mL in data set [5]; 0.063 µg/mL in data set [6]; 0.063 µg/mL in data set [7]. Moreover, the MIC amounted to 0.0313 µg/mL in data set [8]; 0.0313 µg/mL in [9]; 16 µg/mL in [10]; 512 µg/mL in data set [11]; 4 µg/mL in data set [13]; 1020 µg/mL in [14]. In addition, the figures for the MIC in data set [15], in data set [16] and in [17] were 1020 µg/mL, 1020 µg/mL and 32 µg/mL, respectively. Also, the Activity entry in [2] and in data set [12] was “Non-Toxic” in each case.

`CCc1ccccc1N1C(=O)c2cc3cccc(OC)c3cc2C1=O`: the MIC in data set [1] was 16 µg/mL; in data set [3] it was 32 µg/mL; in data set [4], 0.063 µg/mL; in [5], 16 µg/mL; in [6], 0.063 µg/mL; in data set [7], 0.0313 µg/mL. The MIC in data set [8] amounted to 0.0313 µg/mL; in data set [9], 0.0313 µg/mL; in data set [10], 16 µg/mL; in data set [11], 512 µg/mL; in data set [13], 8 µg/mL; in data set [14] it was 1020 µg/mL. In addition, the MIC came out at 1020 µg/mL in data set [15], 1020 µg/mL in data set [16] and 64 µg/mL in data set [17]. Besides, the Activity result in [2] and in [12] was “Non-Toxic” in each case.

As to `COc1cccc2cc3c(cc12)C(=O)N(C(C)C)C3=O`, the MIC in data set [1] worked out at 8 µg/mL; in [3], 32 µg/mL; in [4], 0.063 µg/mL; in data set [5] it was 8 µg/mL; in data set [6], 0.063 µg/mL; in [7], 0.063 µg/mL. For the same compound, the MIC is 0.0313 µg/mL in data set [8]; 0.0313 µg/mL in [9]; 8 µg/mL in [10]; 512 µg/mL in [11]; 8 µg/mL in data set [13]; 1020 µg/mL in data set [14]. Also, the results for the MIC in [15], in data set [16] and in data set [17] were 1020 µg/mL, 1020 µg/mL and 32 µg/mL, respectively. Besides, the Activity result in data set [2] and in data set [12] was “Non-Toxic” each time.
